Measurements from ChEMBL document CHEMBL5647697, “Akt inhibition synergizes with polycomb repressive complex 2 inhibition in the treatment of multiple myeloma” (2019).
Activity calls are given as the source filed them. The calls are words filed in the database; no cut-off is given here.

Columns and labels:
MM1.S [1] = test: Cytotoxicity against human MM1.S cells assessed as reduction in cell viability at 0.3125 to 10 micromol/L after 48 hrs by MTS assay; assay type: functional, cell-based; details: dose 0.3125-10 µmol/L
Outline: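 Seven myeloma lines (MM.1S, H929, OPM2/BTZ among them) exposed to TAS-117 at increasing concentrations up to 10 μmol/L for 48 h. Viability read by MTS against an untreated control; mean ± SD of triplicates.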

NCI-H929 [2] = test: (§1) Synergistic activity against human NCI-H929 cells assessed as combination index […] at 0.25 uM incubated for 48 hrs by […]; assay type: functional
Outline: (§2)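 Cells were exposed to the EZH2/EZH1 inhibitor (UNC1999 or GSK126) for 72 h in total, with the Akt inhibitor added for the last 48 h. Viability was read by MTS assay relative to untreated control cells, in triplicate. The combination index for each dose pair came from isobologram analysis.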

OPM-2 [3] = test: Effects on EZH2 mRNA expression in human OPM-2 cells at 3 micromol/L incubated for last 24 hrs by qRT-PCR analysis; assay type: functional, cell-based; details: dose 3.0 µmol/L
NCI-H929 [4] = test: Induction of apoptosis in human NCI-H929 cells assessed as late apoptotic cells at 5 micromol/L incubated for 48 hrs by annexin V/PI staining based flow cytometry (reference value: […]%); assay type: functional; details: dose 5 µmol/L
NCI-H929 [5] = test: as §1; assay type: functional; outline: as §2; remark: listed apart in the source
OPM-2 [6] = test: Synergistic activity against human OPM-2 cells assessed as combination index preincubated in presence of 5 uM GSK126 for 72 hrs followed by compound addition at 1.25 uM incubated for 48 hrs by MTT assay; assay type: functional
MM1.S [7] = test: Upregulation of CDKN1B mRNA expression in human MM1.S cells at 1 micromol/L after 24 hrs by qRT-PCR analysis; assay type: functional, cell-based; details: dose 1.0 µmol/L
MM1.S [8] = test: Upregulation of p27 protein expression in human MM1.S cells incubated at 0.3 to 3 micromol/L for 48 hrs by Western blot analysis; assay type: functional, cell-based; details: dose 0.3-3 µmol/L
OPM-2 [9] = test: Synergistic activity against human OPM-2 cells assessed as combination index preincubated in presence of 1.25 uM GSK126 for 72 hrs followed by compound addition at 5 uM incubated for 48 hrs by MTT assay; assay type: functional
MM1.S [10] = test: Downregulation of CDK2 protein expression in human MM1.S cells incubated at 0.3 to 3 micromol/L for 48 hrs by Western blot analysis; assay type: functional, cell-based; details: dose 0.3-3 µmol/L
Outline: (§3)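 MM.1S and H929 cells given TAS-117 at the indicated doses for 48 h. Protein levels assessed by immunoblot.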

MM1.S [11] = test: Downregulation of CDK1 protein expression in human MM1.S cells incubated at 0.3 to 3 micromol/L for 48 hrs by Western blot analysis; assay type: functional, cell-based; details: dose 0.3-3 µmol/L; outline: as §3
NCI-H929 [12] = test: Upregulation of EZH1 mRNA expression in human NCI-H929 cells at 0.03 to 3 micromo/L at 6 to 48 hrs by qRT-PCR analysis; assay type: functional, cell-based; details: dose 0.03-3 µmol/L, time 6-48 hrs
Outline: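 EZH1 mRNA was measured by qRT-PCR in MM.1S and H929 cells. Dose series: cells were treated with graded TAS-117 for 24 h. Time course: cells were treated with 3 μmol/L for the indicated times. Fold change is after GAPDH normalization, relative to the untreated control. Data are SD of triplicates.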

NCI-H929 [13] = test: Induction of apoptosis in human NCI-H929 cells assessed as late apoptotic cells preincubated in presence of 5 micromol/L UNC1999 for 48 hrs followed by compound addition at 2 micromol/L incubated for 12 hrs by annexin V/PI staining based flow cytometry (reference value: […]%); assay type: functional; details: dose 2 µmol/L
NCI-H929 [14] = test: Induction of apoptosis in human NCI-H929 cells assessed as necrotic cells at 5 micromol/L incubated for 48 hrs by annexin V/PI staining based flow cytometry (reference value: 2.61%); assay type: functional; details: dose 5 µmol/L, at 5 µM
NCI-H929 [15] = test: Induction of apoptosis in human NCI-H929 cells assessed as viable cells at 5 micromol/L incubated for 48 hrs by annexin V/PI staining based flow cytometry (reference value: 95.6%); assay type: functional; details: NCI-H929, 48 h, dose 5 µmol/L, read-out: Activity
OPM-2/BTZ [16] = test: Synergistic activity against human OPM-2/BTZ cells assessed as combination index preincubated in presence of 2.5 uM GSK126 for 72 hrs followed by compound addition at 2 uM incubated for 48 hrs by MTT assay; assay type: functional
NCI-H929 [17] = test: Induction of apoptosis in human NCI-H929 cells assessed as viable cells preincubated in presence of 5 micromol/L UNC1999 for 48 hrs followed by compound addition at 2 micromol/L incubated for 12 hrs by annexin V/PI staining based flow cytometry (reference value: 95.6%); assay type: functional; details: dose 2 µmol/L, at 2 µM
MM1.S [18] = test: Synergistic activity against human MM.1S cells assessed as combination index […] at 0.125 uM incubated for 48 hrs by […]; assay type: functional; outline: as §2
MM1.S [19] = test: Induction of apoptosis in human MM1.S cells assessed as early apoptotic cells at 2 micromol/L incubated for 12 hrs by annexin V/PI staining based flow cytometry (reference value: 8.03%); assay type: functional; details: dose 2 µmol/L, at 2 µM
NCI-H929 [20] = test: Induction of apoptosis in human NCI-H929 cells assessed as early apoptotic cells at 5 micromol/L incubated for 48 hrs by annexin V/PI staining based flow cytometry (reference value: 0.37%); assay type: functional; details: dose 5 µmol/L, at 5 µM
OPM-2 [21] = test: Synergistic activity against human OPM-2 cells assessed as combination index preincubated in presence of 1.25 uM GSK126 for 72 hrs followed by compound addition at 1.25 uM incubated for 48 hrs by MTT assay; assay type: functional
NCI-H929 [22] = test: Synergistic activity against human NCI-H929 cells assessed as combination index […] compound addition at 0.125 uM incubated for 48 hrs by MTT assay; assay type: functional; outline: as §2
MM1.S [23] = test: Downregulation of EZH2 mRNA expression in human MM1.S cells transduced with EZH1 at 0.3 micromol/L after 24 hrs by qRT-PCR analysis; assay type: functional, cell-based; details: dose 0.3 µmol/L
Outline: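 EZH1-shRNA or shLuc lentivirus-transduced MM.1S cells treated with TAS-117 at the indicated doses for 24 h. EZH2 mRNA by RT-qPCR, fold change normalized to GAPDH.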

OPM-2/BTZ [24] = test: Synergistic activity against human OPM-2/BTZ cells assessed as combination index preincubated in presence of 2.5 uM GSK126 for 72 hrs followed by compound addition at 0.5 uM incubated for 48 hrs by MTT assay; assay type: functional
OPM-2 [25] = test: Synergistic activity against human OPM-2 cells assessed as combination index preincubated in presence of 5 uM UNC1999 for 72 hrs followed by compound addition at 1.25 uM incubated for 48 hrs by MTT assay; assay type: functional
OPM-2/BTZ [26] = test: Synergistic activity against human OPM-2/BTZ cells assessed as combination index preincubated in presence of 1.25 uM GSK126 for 72 hrs followed by compound addition at 2 uM incubated for 48 hrs by MTT assay; assay type: functional
OPM-2 [27] = test: Effects on EZH2 protein expression in human OPM-2 cells at 3 micromol/L incubated for 24 hrs by Western blot analysis; assay type: functional, cell-based; details: dose 3.0 µmol/L
OPM-2/BTZ [28] = test: Downregulation of E2F1 mRNA expression in human OPM-2/BTZ cells incubated at 0.3 to 3 micromol/L for 48 hrs by qRT-PCR analysis; assay type: functional, cell-based; details: dose 0.3-3 µmol/L

C[C@]1(O)C[C@@](N)(c2ccc(-c3nc4n(c3-c3ccccc3)COc3ccncc3-4)cc2)C1 [PIFUSERTIB]
Activity (MM1.S [1]): Active | CI (NCI-H929 [2]): 0.778 | Activity (OPM-2 [3]): inactive | Activity (NCI-H929 [4]): 6.81% | CI (NCI-H929 [5]): 0.712 | CI (OPM-2 [6]): 1.44 | Activity (MM1.S [7]): Active | Activity (MM1.S [8]): Active | CI (OPM-2 [9]): 11.425 | Activity (MM1.S [10]): Active | Activity (MM1.S [11]): Active | Activity (NCI-H929 [12]): Dose-Dependent Effect | Activity (NCI-H929 [13]): 11.3% | Activity (NCI-H929 [14]): 0.84% | viability at 5 µM (NCI-H929 [15]): 82.7% | CI (OPM-2/BTZ [16]): 0.205 | Activity (NCI-H929 [17]): 70.4% | CI (MM1.S [18]): 0.27 | Activity (MM1.S [19]): 9.49% | Activity (NCI-H929 [20]): 9.69% | CI (OPM-2 [21]): 1.29 | CI (NCI-H929 [22]): 0.858 | Activity (MM1.S [23]): Active | CI (OPM-2/BTZ [24]): 0.296 | CI (OPM-2 [25]): 5.25 | CI (OPM-2/BTZ [26]): 0.203 | Activity (OPM-2 [27]): inactive | Activity (OPM-2/BTZ [28]): Active
